The results in this text go back to ChEMBL document CHEMBL1156871, “Nonpeptidic tetrafluorophenoxymethyl ketone cruzain inhibitors as promising new leads for Chagas disease chemotherapy” (J Med Chem, 2010).

Calls of active or inactive are those of the source. The calls are words filed in the database; no cut-off is given here.

Data set [1] in a line: Cytotoxicity against BEMS cells. The class given is cell-based. The settings on record: Bos taurus. The method, boiled down: (§1)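 BESM cells in RPMI-1640 with 5% heat-inactivated FCS (37 °C, 5% CO2) infected with Y-strain trypomastigotes, then given fresh medium with inhibitor at 0, 0.3, 1, 3 and 10 μM for 72 h. Fixed in 4% paraformaldehyde and stained with DAPI (0.1 μg/mL), then imaged. Nuclei were sorted by size: host >150 μm², parasite 2-4 μm². The parasite/host nuclei ratio gave the IC50, and the loss of host nuclei gave cytotoxicity. Duplicate or triplicate runs averaged.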

Data set [2] deals with Cruzipain (Trypanosoma cruzi) (UniProt P25779). Nature of the data set: (§2) Inhibition of Trypanosoma cruzi cruzain.
The target of a further data set is Cruzipain (Trypanosoma cruzi, UniProt P25779). Described as §2.
In data set [3] the target is Cruzipain (Trypanosoma cruzi) (UniProt P25779). Nature of the data set: Ratio of kinact to Ki for Trypanosoma cruzi cruzain.
Data set [4] concerns Trypanosoma cruzi. Nature of the data set: Antitrypanosomal activity against Trypanosoma cruzi Y strain infected in BESM cells assessed as reduction of parasite number after 72 hrs. The class given is functional, organism-based. The method, boiled down:
as §1

For data set [5], the system named is Trypanosoma cruzi. The experiment in a line: Antitrypanosomal activity against Trypanosoma cruzi trypomastigotes infected in C3H mouse assessed as infection in spleen at 20 mg/kg, ip bid for 27 days. Also on record: dose 20 mg/kg. The format is functional, organism-based. The method, boiled down:
(§3)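 Female C3H mice (mean 22 g) infected ip with 1.2 × 10⁶ tissue-culture trypomastigotes. From 24 h post-infection, treated (n=5) with 20 mg/kg ip b.i.d. for 27 days in 70% DMSO:30% water, prepared daily; untreated controls n=3. Mice were sacrificed at day 77 post-infection for symptom scoring and histopathology of heart, skeletal muscle, liver, spleen and colon.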

Data set [6] has as its system Trypanosoma cruzi. The experiment in a line: Antitrypanosomal activity against Trypanosoma cruzi trypomastigotes infected in C3H mouse assessed as infection in colon at 20 mg/kg, ip bid for 27 days. The class given is functional, organism-based. The arrangement: dose 20 mg/kg. The method, boiled down:
as §3

Data set [7] relates to Trypanosoma cruzi. Nature of the data set: Antitrypanosomal activity against Trypanosoma cruzi trypomastigotes infected mouse model assessed as chagas disease symptoms at 20 mg/kg, ip bid for 27 days measured after 77 days of post infection.
Data set [8] concerns Trypanosoma cruzi. Nature of the data set: Antitrypanosomal activity against Trypanosoma cruzi trypomastigotes infected in C3H mouse assessed as acute chagas disease symptoms at 20 mg/kg, ip bid for 27 days. Also on record: dose 20 mg/kg. The class given is functional, organism-based. In a few lines:
as §3

For the next data set, the system named is Mus musculus. The experiment in a line: Toxicity in Trypanosoma cruzi trypomastigotes infected mouse model at 20 mg/kg, ip bid for 27 days. The note with it: in vivo, 648 h.
Data set [9] has as its system Trypanosoma cruzi. The experiment in a line: Antitrypanosomal activity against Trypanosoma cruzi trypomastigotes infected in C3H mouse assessed as infection in liver at 20 mg/kg, ip bid for 27 days. The arrangement: dose 20 mg/kg. The class given is functional, organism-based. In a few lines:
as §3

Data set [10] concerns Trypanosoma cruzi. Nature of the data set: Antitrypanosomal activity against Trypanosoma cruzi trypomastigotes infected in C3H mouse assessed as infection in skeletal muscle at 20 mg/kg, ip bid for 27 days. The settings on record: Muscle tissue. The format is functional, organism-based. Also on record: dose 20 mg/kg. The method, boiled down:
as §3

Data set [11] deals with Trypanosoma cruzi. The experiment in a line: Antitrypanosomal activity against Trypanosoma cruzi trypomastigotes infected in C3H mouse assessed as infection in heart at 20 mg/kg, ip bid for 27 days. The class given is functional, organism-based. The arrangement: dose 20 mg/kg. The method, boiled down: as §3

Chain of Cruzipain (P25779 whole entry): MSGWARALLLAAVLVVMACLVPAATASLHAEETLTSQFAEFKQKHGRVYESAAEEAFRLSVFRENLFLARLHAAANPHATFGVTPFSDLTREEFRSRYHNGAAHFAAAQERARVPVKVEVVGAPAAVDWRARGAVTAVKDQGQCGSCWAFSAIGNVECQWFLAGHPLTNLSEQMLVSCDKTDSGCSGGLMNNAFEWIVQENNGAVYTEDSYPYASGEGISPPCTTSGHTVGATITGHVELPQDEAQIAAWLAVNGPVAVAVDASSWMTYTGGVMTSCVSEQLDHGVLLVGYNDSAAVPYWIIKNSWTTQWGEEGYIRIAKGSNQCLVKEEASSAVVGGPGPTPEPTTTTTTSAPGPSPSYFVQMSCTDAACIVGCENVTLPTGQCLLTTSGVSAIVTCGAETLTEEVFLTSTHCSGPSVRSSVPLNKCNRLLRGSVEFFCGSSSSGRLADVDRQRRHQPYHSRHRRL
Chain of Cruzipain (Trypanosoma cruzi) (P25779 123-467 limits assumed): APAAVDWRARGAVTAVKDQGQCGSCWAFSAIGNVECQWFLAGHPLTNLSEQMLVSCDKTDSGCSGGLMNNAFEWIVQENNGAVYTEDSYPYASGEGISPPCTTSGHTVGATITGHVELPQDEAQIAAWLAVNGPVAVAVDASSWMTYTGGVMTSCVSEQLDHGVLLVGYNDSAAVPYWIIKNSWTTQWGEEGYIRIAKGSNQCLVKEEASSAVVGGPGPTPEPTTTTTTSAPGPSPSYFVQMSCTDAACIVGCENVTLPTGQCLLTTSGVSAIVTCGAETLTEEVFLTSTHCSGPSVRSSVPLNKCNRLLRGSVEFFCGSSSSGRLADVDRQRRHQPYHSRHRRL

One may read the IC50 as the concentration that gives 50% inhibition. In general, Ki refers to the dissociation constant of the complex between target and ligand, obtained from inhibition or displacement. For the compound `CCC(C(=O)COc1c(F)c(F)cc(F)c1F)n1cc([C@](C)(CC(C)C)NCc2ccc3ncccc3c2)nn1` (some centres undefined), the IC50 in data set [1] was over 10 µM; in the data set with Trypanosoma cruzi [4], 5.7 µM. The Kinact in data set [2] came out at 0.048 s⁻¹. Affinity at Cruzipain was put at a Ki of 0.19 µM. Moreover, the Ratio in data set [3] was found to be 487000 M⁻¹ s⁻¹.
Taken in the same sequence, the figures for `CCC(C(=O)COc1c(F)c(F)cc(F)c1F)n1cc([C@@](C)(NCc2ccc3ncccc3c2)C(C)C)nn1` (some centres undefined) were over 10 µM, 8.3 µM, 0.066 s⁻¹, 1.04 µM and 124000 M⁻¹ s⁻¹.
Taken in the same sequence, the figures for `CCCCC(C(=O)COc1c(F)c(F)cc(F)c1F)n1cc([C@](C)(CC(C)C)NCc2ccc3ncccc3c2)nn1` (some centres undefined) were over 10 µM, 3.1 µM, 0.036 s⁻¹, 0.1 µM and 657000 M⁻¹ s⁻¹.
Taken in the same sequence, the figures for `CCCCC(C(=O)COc1c(F)c(F)cc(F)c1F)n1cc([C@@](C)(NCc2ccc3ncccc3c2)C2CCC2)nn1` (some centres undefined) were over 10 µM, 4.1 µM, 0.047 s⁻¹, 0.13 µM and 680000 M⁻¹ s⁻¹.
Consider `CC(C(=O)COc1c(F)c(F)cc(F)c1F)n1cc([C@@](C)(NCc2ccc3ncccc3c2)C(C)C)nn1` (some centres undefined), for which, in data set [2], the Kinact came to 0.043 s⁻¹. At Cruzipain, this compound had an inhibition constant Ki of 6.76 µM. In addition, in data set [3], the Ratio came to 12300 M⁻¹ s⁻¹.
In the case of `CCCCC(C(=O)COc1c(F)c(F)cc(F)c1F)n1cc([C@@](C)(NCc2ccc3ncccc3c2)C2CC2)nn1` (some centres undefined), the results for the IC50 (in data set [1]; in the data set on Trypanosoma cruzi [4]) were over 10 µM and 4.3 µM, respectively. This compound yielded a Kinact in [2] of 0.089 s⁻¹. The compound further came in with a Ki on Cruzipain of 0.94 µM. Also, the Ratio in data set [3] amounted to 179000 M⁻¹ s⁻¹.
With `CCCCC(C(=O)COc1c(F)c(F)cc(F)c1F)n1cc([C@@](C)(NCc2ccc3ncccc3c2)C2CCCCC2)nn1` (some centres undefined), the Kinact in data set [2] came to 0.037 s⁻¹. This compound also showed a Ki at Cruzipain of 1.22 µM. In addition, the Ratio in [3] stood at 58000 M⁻¹ s⁻¹.
Turning to `CCC(C(=O)COc1c(F)c(F)cc(F)c1F)n1cc([C@@](C)(NCc2ccc3ncccc3c2)C2CCC2)nn1` (mixture of isomers), the IC50 was over 10 µM in data set [1] and 5.8 µM with Trypanosoma cruzi [4]. In data set [2], this compound gave a Kinact of 0.096 s⁻¹. The compound also gave a Ki on Cruzipain of 0.35 µM. For the same compound, in data set [3], the Ratio was determined as 522000 M⁻¹ s⁻¹.
As for `CCCCC(C(=O)COc1c(F)c(F)cc(F)c1F)n1cc([C@@](C)(NCc2ccc3ncccc3c2)C2CCCC2)nn1` (some centres undefined), the 50% inhibitory concentration (IC50) in data set [1] came out at 10 µM; with Trypanosoma cruzi [4] it was 4.2 µM. The compound further showed an inhibition constant (Ki) on Cruzipain of 0.11 µM.
For `CCCCC(C(=O)COc1c(F)c(F)cc(F)c1F)n1cc([C@@](C)(NCc2ccc3ncccc3c2)C(C)C)nn1` (some centres undefined), the IC50 in data set [1] was over 10 µM; in the data set with Trypanosoma cruzi [4] it was 5.1 µM. Besides, the result in the data set with Trypanosoma cruzi [5], in the data set on Trypanosoma cruzi [6], with Trypanosoma cruzi [7], in the data set on Trypanosoma cruzi [9] and in the data set on Trypanosoma cruzi [11] was Active. Further, the Activity entry in the data set on Trypanosoma cruzi [8] and with Mus musculus was “Non-toxic” in each case. Besides, the outcome with Trypanosoma cruzi [10] was inactive.
